High-throughput results deposited in PubChem BioAssay by SRMLSC.
The sample as a whole holds a higher share of hits than the screen did.
HCT116 PTEN-null: growth suppression of PTEN-null HCT116, primary screen, cell-based, CellTiter-Glo; 140,000 tested, 1.2% active; viability, % at 10 µM; HCT116 PTEN-null viability, 60 h; stronger effect = lower value;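 active = viability at or below a set limit, 4 SD under the median of all tested compounds, cut at about 3.7% in these data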;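 note: PTEN knockout HCT116 line with beta catenin targeted HCT116 as companion control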
HUVEC inhibit: inhibitors of HUVEC proliferation, primary screen, cell-based, 384-well | CellTiter-Glo luminescence, 72 h; stronger effect = lower value | viability, % at 10 µM (by protocol) | 86,000 tested, 1.1% active | AID 648, 2007;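 active = viability at or below 30%; inactive = viability above 30%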;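 note: 100% = median luminescence of DMSO-only cell control wells on each plate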
Fibroblast inh: antiproliferative effect on LL 47 fibroblasts – human, LL 47 cells, CellTiter-Glo luminescence, primary screen. LL 47 human lung fibroblast viability, ATP luminescence; stronger effect = lower value. viability, % at 10 µM. 85,000 tested, 1.1% active. AID 719, 2007;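 active = viability at or below 50% in the single dose screen; inactive = viability above 50%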;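 note: compound exposure lasted 72 h before the ATP readout; 100% = median luminescence of untreated cell-only wells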
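Times – overnight cell rest, 72 h compound treatment at 37 °C · Test system – human lung fibroblast line LL 47, low passage · Amount – 1,150 cells in each well · Controls – cell-only wells, no compound · Doses – 0.1% DMSO in all compound wells · Measured by – CellTiter-Glo luminescence · Buffer or medium – IMEM plus 15% FBS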
HCT116 bCat-KO: primary screen for growth suppressors in beta-catenin knockout HCT116 cells (colon tumor, human); HCT116 beta-catenin knockout viability, CellTiter-Glo, 60 h; stronger effect = lower value; viability, % at 10 µM; 140,000 tested, 1.5% active; AID 818, 2007;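 active = viability at or under a set limit, the compound median less 4 SD, cut at about 6% in these data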;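 note: 0% = Hyamine 1622 control at 20 µM and 100% = untreated cell control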
H69AR inhibit: proliferation blockers of H69AR lung cancer cells, primary screen, cell-based, human, 86K library | H69AR lung tumor viability, ATP luminescence, 72 h; stronger effect = lower value | viability, % at 10 µM | 85,000 tested, 6% active | AID 598, 2007;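 active = viability at or below 40%; inactive = viability above 40%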;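 note: multidrug resistant small cell line overexpressing MRP-1 efflux transporter; 100% = mean luminescence of untreated control wells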
Numbers without * were called inactive; nt = not tested or not shown.

SMILES | HCT116 PTEN-null | HUVEC inhibit | Fibroblast inh | HCT116 bCat-KO | H69AR inhibit
NS(=O)(=O)c1ccc(N/N=C2/CCCCC2C2CCCCC2)c([N+](=O)[O-])c1 (stereo not given) | 2.5* | nt | nt | 1.7* | nt
CCCCCn1c(=S)[nH]c2ncccc2c1=O | 92.9 | 94.8 | 95.7 | 85.4 | 94.6
COc1ccc(Nc2nnc(SCC(=O)/C=C3/N(C)c4ccccc4C3(C)C)s2)cc1 | 19.9 | nt | nt | 17.0 | nt
COc1ccc(CC(=O)NCc2cn3ccsc3n2)cc1 | 97.8 | 102.3 | 98.0 | 92.3 | 1.0*
O=C(NC1CCCCCC1)C1CCN(S(=O)(=O)c2ccc(F)cc2)CC1 | 83.1 | 105.5 | 91.5 | 78.0 | 31.9*
O=C1c2[nH]nc(-c3ccccc3O)c2C(c2ccccc2F)N1Cc1ccco1 (stereo not given) | 27.8 | 53.2 | 77.2 | 43.1 | 4.5*
Cc1ccc(-c2nnc3ccc(SCC(=O)N4CCCc5ccccc54)nn23)cc1 | 62.5 | nt | nt | 67.5 | nt
COc1ccccc1NC(=S)N(Cc1ccco1)Cc1cc2cccc(C)c2[nH]c1=O | 73.0 | nt | nt | 89.5 | nt
Cc1nc(-n2ncc(C#N)c2N)c2c3c(sc2n1)CCC3 | 2.0* | 65.5 | 96.2 | 84.0 | 79.9
Oc1cccc2ccc(Nc3ccccn3)nc12 | 1.7* | 2.6* | 54.4 | 1.8* | 0.6*
C(=N\n1cnnc1)/c1cn(Cc2ccccc2)c2ccccc12 | 80.4 | 47.8 | 77.3 | 79.7 | 74.5
O=C(NCC(c1cccs1)N1CCOCC1)c1ccc(Cl)s1 (stereo not given) | 20.6 | 81.6 | 63.8 | 16.2 | 17.6*
COc1ccc(CNC(=O)CCSc2nc(-c3ccc4c(c3)OCO4)cc(C(F)(F)F)n2)cc1 | 60.7 | 64.1 | 96.6 | 70.7 | 32.6*
Cc1ccc(-c2nn(-c3ccccc3)cc2C=C2C(=O)CC(C)(C)CC2=O)cc1 | 13.1 | nt | nt | 19.5 | nt
CCCCCCc1cc2cc(C(=O)Nc3cccc(OC)c3)c(=O)oc2cc1O | 4.9 | nt | nt | 5.3* | nt
COc1ccccc1CC(=O)Nc1ccc(-c2noc(COc3ccc(Cl)c(C)c3)n2)cc1 | 92.2 | 86.3 | 73.2 | 79.7 | 29.9*
CCOC(=O)C1=C(C)N=c2s/c(=C\c3ccc(OC(C)=O)c(OCC)c3)c(=O)n2C1/C=C/c1ccccc1 (stereo not given) | 29.1 | nt | nt | 44.1 | nt
COc1ccc(C(NC(=O)c2c(F)c(F)c(F)c(F)c2F)c2ccccc2)cc1 (stereo not given) | 1.7* | nt | nt | 1.3* | nt
CCNc1nc(C)c2cc(Br)c(=O)n(CC)c2n1 | 55.7 | 38.3 | 37.0* | 60.9 | 58.3
COC(=O)C1CCCN1S(=O)(=O)c1ccc2ccccc2c1 (stereo not given) | 54.0 | 100.4 | 90.5 | 58.0 | 33.2*
Cc1cc(C(=O)Nc2cc(C)n(Cc3ccc(Cl)cc3)n2)no1 | 74.5 | 102.8 | 93.8 | 72.9 | 94.5
Cn1nc(-c2ccc(Cl)cc2)c2cc(C(=O)NCCCN3CCOCC3)sc21 | 27.1 | 2.9* | 39.5* | 14.6 | 42.7
CC(=O)Oc1cc2c(C(=O)NCc3ccncc3)c(C)oc2c2ccccc12 | nt | 80.6 | 97.7 | nt | 64.5
CCOC(=O)c1c(C)oc2cc3c(C(=O)OCC)c(C)oc3cc12 | nt | 105.3 | 101.6 | nt | 99.1
CCOC(=O)N1CCC(NC(=O)c2ccc3c(c2)N(Cc2ccc(F)cc2)CCS3)CC1 | 34.0 | 82.8 | 98.2 | 32.4 | 23.5*
SMILES | HCT116 PTEN-null | HUVEC inhibit | Fibroblast inh | HCT116 bCat-KO | H69AR inhibit
CC1CCN(c2nc(Cl)nc(Nc3ccc([N+](=O)[O-])cc3)n2)CC1 | 13.4 | nt | nt | 2.2* | nt
COC(=O)c1ccc(-n2nnnc2SCc2ccccc2OC)cc1 | 43.0 | 88.8 | 97.8 | 28.8 | 37.0*
CCOc1ccc(C(=O)C(CN2CCOCC2)c2ccccc2)cc1 (stereo not given) | 2.7* | nt | nt | 3.1* | nt
CCOC(=O)c1sc(NC(=O)CCCn2nc([N+](=O)[O-])c(Cl)c2C)c(C(=O)OCC)c1C | 85.1 | nt | nt | 83.1 | nt
CC(C)c1ccc(C(=O)NNC(=O)C2CC=CCC2C(=O)O)cc1 (stereo not given) | 91.9 | nt | nt | 99.1 | nt
Cc1cc(N2CCC(C)CC2)nc2cccc(O)c12 | 87.5 | 82.0 | 83.9 | 87.1 | 59.2
CCCc1nnc(NC(=O)Cn2cnc3ccccc3c2=O)s1 | 96.7 | nt | nt | 95.5 | nt
Cc1ccc(CN=Cc2[nH]c3ccc(Br)c(Cl)c3c2O)cc1 | 78.2 | 63.7 | 103.1 | 81.0 | 33.1*
COC(=O)c1[nH]c2c(c1C)C(=O)CC(c1cc(OC)ccc1OC)C2 (stereo not given) | 36.4 | 49.5 | 52.4 | 36.0 | 21.8*
O=C(NCc1ccc2c(c1)OCO2)c1cc2ncc(Br)cn2n1 | 101.0 | 100.1 | 99.0 | 84.5 | 99.4
CCCCOc1ccc(CN(C)c2ncnc(N)n2)cc1 | 60.0 | 78.2 | 91.2 | 55.4 | 34.9*
Clc1ccc(-c2nnc(-c3ccccc3)c(N3CCSCC3)n2)cc1 | 62.3 | nt | nt | 66.3 | nt
Cc1cc(NC(=O)CN2CC3CC(C2)c2cccc(=O)n2C3)nc2c1c(=O)oc1ccccc12 (stereo not given) | nt | 89.2 | 99.5 | nt | 91.4
CN(C)CCCn1c(SCC(=O)N2c3ccccc3Sc3ccccc32)nc2ccccc2c1=O | 1.7* | nt | nt | 1.6* | nt
NC(=S)N/N=C/c1ccc(-c2ccc(Cl)c(Cl)c2)o1 | 56.2 | 68.6 | 81.0 | 52.7 | 50.9
Cc1ccc(NC(=O)NC(=O)N(C(C)C)S(C)(=O)=O)nc1 | 95.2 | nt | nt | 90.3 | nt
C=CCc1c(C)c(C#N)c2nc3ccccc3n2c1NCCN(C)C | 91.5 | 99.0 | 96.4 | 84.4 | 33.0*
CCc1ccc2c(c1)/C(=C/C(=O)c1cccs1)C(=O)N2 | 0.8* | 67.2 | 6.5* | 0.8* | 1.7*
O=C(OCC1COc2ccccc2O1)c1c(F)cccc1F (stereo not given) | 104.5 | 88.6 | 96.1 | 98.4 | 102.1
Cc1ccc(-c2nc(NCCN3CCOCC3)c3ccccc3n2)cc1 | 16.9 | 77.0 | 83.8 | 11.9 | 44.7
N#Cc1sc2nc(N3CCCCC3)c3c(c2c1N)CCCC3 | 13.0 | 7.4* | 90.7 | 7.6 | 23.0*
O=C(Cn1ncc(Cl)c(Cl)c1=O)c1ccc(Cl)cc1 | 2.0* | 2.6* | 2.6* | 1.7* | 1.4*
COCCn1c(-c2ccc(Cl)cc2)cnc1SCC(=O)NCc1cccs1 | 73.2 | 105.3 | 92.8 | 88.4 | 66.2
N#Cc1c(NCCCO)nc(NCc2ccccc2)c2c1CCN(Cc1ccccc1)C2 | 59.9 | 70.2 | 85.8 | 72.7 | 42.6
